Measured values published in ChEMBL document CHEMBL3102806, “1,2,4-Triazole/oxime hybrids as new strategy for nitric oxide donors: Synthesis, anti-inflammatory, ulceroginicity and antiproliferative activities” (Eur J Med Chem, 2014).

Legend:
[1] = test system: DU-145; assay: Growth inhibition of human DU145 cells assessed as cell growth at 10^-5 M after 48 hrs by sulforhodamine B assay relative to control; format: functional; details: DU-145, 48 h, read-out: Activity
Method in brief: (§1)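 NCI ~60 human tumour cell line screen. Single concentration of 10^-5 M added to cultures for 48 h. End point by sulforhodamine B protein staining read spectrophotometrically. Percent growth relative to untreated control cells.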

[2] = test system: NCI-H226; assay: Growth inhibition of human NCI-H226 cells assessed as cell growth at 10^-5 M after 48 hrs by sulforhodamine B assay relative to control; format: functional; details: NCI-H226, 48 h, read-out: Activity
Method in brief: (§2)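 NCI primary screen, one-dose format across about 60 human tumour cell lines. Single addition at 10^-5 M with 48 h incubation; SRB protein-binding dye end point read spectrophotometrically. Reported as percent growth of treated cells versus untreated controls.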

[3] = test system: PC-3; assay: Growth inhibition of human PC3 cells assessed as cell growth at 10^-5 M after 48 hrs by sulforhodamine B assay relative to control; format: functional; details: PC-3, 48 h, read-out: Activity; method in brief: as §2
[4] = test system: HT-29; assay: Growth inhibition of human HT-29 cells assessed as cell growth at 10^-5 M after 48 hrs by sulforhodamine B assay relative to control; format: functional; details: HT-29, 48 h, read-out: Activity; method in brief: as §1
[5] = test system: Rattus norvegicus; assay: Antiinflammatory activity in albino rat assessed as inhibition of carrageenan-induced paw edema at 0.28 mmol/kg, po administered 30 mins prior to carrageenan-challenge measured after 1 hr relative to control; format: functional
Method in brief: (§3)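 Male albino rats in groups of four were fasted 24 h with water allowed. Dosing was oral at 0.28 mmol/kg, suspended in 0.5% w/v CMC; controls got CMC alone. After 30 min, 0.1 ml of 1% carrageenan in saline went subplantar into the right hind paw and saline into the left. Paw thickness was read by caliper before and at 1–5 h. % inhibition = [(VR−VL)control−(VR−VL)treated]/(VR−VL)control ×100. Mean ± SEM, n = 4, one-way ANOVA vs control.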

[6] = test system: NCI-H460; assay: Growth inhibition of human NCI-H460 cells assessed as cell growth at 10^-5 M after 48 hrs by sulforhodamine B assay relative to control; format: functional; details: NCI-H460, 48 h, read-out: Activity; method in brief: as §2
[7] = test system: HCT-116; assay: Growth inhibition of human HCT116 cells assessed as cell growth at 10^-5 M after 48 hrs by sulforhodamine B assay relative to control; format: functional; details: HCT-116, 48 h, read-out: Activity; method in brief: as §1
[8] = test system: SF-295; assay: Growth inhibition of human SF295 cells assessed as cell growth at 10^-5 M after 48 hrs by sulforhodamine B assay relative to control; format: functional; details: SF-295, 48 h, read-out: Activity; method in brief: as §2
[9] = Induction of nitric oxide release in phosphate buffer at 10^-4 M at pH 7.4 after 4 hrs by Griess colorimetric method in presence of N-acetylcysteine; format: physicochemical; details: pH 7.4, 4 h, 100 µM
Method in brief: (§4)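 Final drug concentration 10^-4 M, added from DMF into 1:1 50 mM phosphate buffer (pH 7.4)/MeOH containing 5 × 10^-4 M N-acetylcysteine, at 37 °C. Nitrite read with Griess reagent after 10 min at room temperature, absorbance at 546 nm. Calibration with sodium nitrite standards (10–80 nmol/ml). Reported as mol NO per mol, n = 4 reaction mixtures.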

[10] = test system: SNB-75; assay: Growth inhibition of human SNB75 cells assessed as cell growth at 10^-5 M after 48 hrs by sulforhodamine B assay relative to control; format: functional; details: SNB-75, 48 h, read-out: Activity
Method in brief: (§5)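 NCI primary screen across about 60 human tumour cell lines. Single dose of 10^-5 M, cultures incubated 48 h, end point by sulforhodamine B protein staining read spectrophotometrically. Results are given as percent growth of treated cells relative to untreated control cells.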

[11] = test system: SNB-19; assay: Growth inhibition of human SNB19 cells assessed as cell growth at 10^-5 M after 48 hrs by sulforhodamine B assay relative to control; format: functional; details: SNB-19, 48 h, read-out: Activity; method in brief: as §5
[12] = test system: HCT-15; assay: Growth inhibition of human HCT15 cells assessed as cell growth at 10^-5 M after 48 hrs by sulforhodamine B assay relative to control; format: functional; details: HCT-15, 48 h, read-out: Activity; method in brief: as §1
[13] = test system: M14; assay: Growth inhibition of human M14 cells assessed as cell growth at 10^-5 M after 48 hrs by sulforhodamine B assay relative to control; format: functional; details: M14, 48 h, read-out: Activity; method in brief: as §2
[14] = test system: Malme-3M; assay: Growth inhibition of human MALME-3M cells assessed as cell growth at 10^-5 M after 48 hrs by sulforhodamine B assay relative to control; format: functional; details: read-out: Activity; method in brief: as §2
[15] = test system: SW-620; assay: Growth inhibition of human SW620 cells assessed as cell growth at 10^-5 M after 48 hrs by sulforhodamine B assay relative to control; format: functional; details: SW-620, 48 h, read-out: Activity; method in brief: as §5
[16] = test system: OVCAR-3; assay: Growth inhibition of human OVCAR3 cells assessed as cell growth at 10^-5 M after 48 hrs by sulforhodamine B assay relative to control; format: functional; details: OVCAR-3, 48 h, read-out: Activity; method in brief: as §2
[17] = Induction of nitric oxide release in phosphate buffer at 10^-4 M at pH 7.4 after 1 hr by Griess colorimetric method in presence of N-acetylcysteine; format: physicochemical; details: pH 7.4, 1 h, 100 µM; method in brief: as §4
[18] = Growth inhibition of human UO31 cells assessed as cell growth at 10^-5 M after 48 hrs by sulforhodamine B assay relative to control; format: functional; details: UO-31, 48 h, read-out: Activity; method in brief: as §5
[19] = test system: Rattus norvegicus; assay: Antiinflammatory activity in albino rat assessed as inhibition of carrageenan-induced paw edema at 0.28 mmol/kg, po administered 30 mins prior to carrageenan-challenge measured after 5 hrs relative to control; format: functional; method in brief: as §3
[20] = Growth inhibition of human HCC2998 cells assessed as cell growth at 10^-5 M after 48 hrs by sulforhodamine B assay relative to control; format: functional; details: HCC 2998, 48 h, read-out: Activity; method in brief: as §1
[21] = test system: BT-549; assay: Growth inhibition of human BT549 cells assessed as cell growth at 10^-5 M after 48 hrs by sulforhodamine B assay relative to control; format: functional; details: BT-549, 48 h, read-out: Activity; method in brief: as §1
[22] = test system: SK-MEL-2; assay: Growth inhibition of human SK-MEL-2 cells assessed as cell growth at 10^-5 M after 48 hrs by sulforhodamine B assay relative to control; format: functional; details: SK-MEL-2, 48 h, read-out: Activity; method in brief: as §5
[23] = test system: NCI-H522; assay: Growth inhibition of human NCI-H522 cells assessed as cell growth at 10^-5 M after 48 hrs by sulforhodamine B assay relative to control; format: functional; details: NCI-H522, 48 h, read-out: Activity; method in brief: as §2
[24] = test system: Rattus norvegicus; assay: Antiinflammatory activity in albino rat assessed as inhibition of carrageenan-induced paw edema at 0.28 mmol/kg, po administered 30 mins prior to carrageenan-challenge measured after 4 hrs relative to control; format: functional; method in brief: as §3
[25] = Growth inhibition of human SF539 cells assessed as cell growth at 10^-5 M after 48 hrs by sulforhodamine B assay relative to control; format: functional; details: SF-539, 48 h, read-out: Activity; method in brief: as §2

| SMILES | growth at 10 µM [1] | growth at 10 µM [2] | growth at 10 µM [3] | growth at 10 µM [4] | inhibition in vivo at 280 µmol/kg [5] | growth at 10 µM [6] | growth at 10 µM [7] | growth at 10 µM [8] | Activity [9] | growth at 10 µM [10] | growth at 10 µM [11] | growth at 10 µM [12] | growth at 10 µM [13] | growth at 10 µM [14] | growth at 10 µM [15] | growth at 10 µM [16] | Activity [17] | growth at 10 µM [18] | inhibition in vivo at 280 µmol/kg [19] | growth at 10 µM [20] | further results |
| --- | --- | --- | --- | --- | --- | --- | --- | --- | --- | --- | --- | --- | --- | --- | --- | --- | --- | --- | --- | --- | --- |
| C/C(=N\O)c1ccc(NC(=O)CSc2nnc(-c3ccccc3)n2-c2ccccc2)cc1 | 67.9% | 72.4% | 104% | 73.3% | 50% | -34.7% | 97.5% | 52.6% | 0.23 mol/mol | 59.2% | 45.8% | 84% | 100% | 91.8% | 99.8% | 87.3% | 0.11 mol/mol | 90.6% | 66% | 28.6% | growth at 10 µM [21]: 75.3%; growth at 10 µM [22]: 97.7%; growth at 10 µM [23]: 53.3%; inhibition in vivo at 280 µmol/kg [24]: 67%; growth at 10 µM [25]: 97.2% |
| COc1ccc(-c2nnc(SCC(=O)Nc3ccc(/C(C)=N/O)cc3)n2-c2ccccc2)cc1OC | 88.3% | 81.9% | 110% | 91.2% | 57% | 102% | 69.2% | 39.1% | 0.39 mol/mol | -16.5% | 75.8% | 98.6% | 89.9% | 61.8% | 115% | 82% | 0.15 mol/mol | 104% | 76% | 94% | growth at 10 µM [21]: 65.2%; growth at 10 µM [22]: 57.6%; growth at 10 µM [23]: 35.3%; inhibition in vivo at 280 µmol/kg [24]: 79%; growth at 10 µM [25]: 43% |
